Screening results deposited in PubChem by Columbia University Molecular Screening Center.
The sample as a whole holds a higher share of hits than the screen did.
INS promoter act: TRM-6 insulin promoter activation. TRM-6 cells, insulin promoter eGFP reporter, imaging; plate-scaled: unstimulated 0, stimulated control 100. 130,000 tested, 0.81% active. activation, % at 2 µM;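 active = activation at 2 µM above a set limit, confirmed on inspection of the cell images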;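 also: share of cells whose green reporter signal exceeds an intensity cutoff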
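System – human fetal islet-derived TRM-6 cells with tamoxifen-inducible insulin promoter–eGFP reporter · Amount – 1,000 cells per well · Schedule – overnight tamoxifen, then two-day compound incubation at 37 °C · Detection – high-content imaging of fixed cells with Hoechst nuclear stain · Read-out – percent cells above green-intensity threshold, converted to percent activation versus plate controls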
Of the large screens only hits and unclear results are named; the others gave an inactive call; [ ] = dose if it differs, or a comment.

Cn1c(N)c(C(=O)COC(=O)CCC2CCCCC2)c(=O)n(C)c1=O	none
O=C(NCc1cc(C(F)(F)F)cc(C(F)(F)F)c1)C1CC(c2cccc([N+](=O)[O-])c2)=NO1 (centres undefined)	none
O=C(COC(=O)/C=C/c1ccc(Br)o1)NCCCN1CCCC1=O	none
O=[N+]([O-])/C=C/c1cn(Cc2ccc(Cl)cc2)c2ccccc12	none
COc1ccc(/C=N/OC(=O)Nc2ccccc2OC)cc1	none
COc1cccc(-c2cc(C(F)(F)F)nc(N3CCN(c4ccccc4)CC3)n2)c1	none
COc1ccccc1NS(=O)(=O)c1ccc(N/N=C/c2c(C)nn(-c3ccccc3)c2N2CCCC2)c([N+](=O)[O-])c1	none
COc1ccc(Cn2nnnc2CN2CCC(O)(c3ccc(F)cc3)CC2)cc1	none
O=C(COc1ccc(Cl)cc1Cl)NNC(=S)NCc1ccco1	none
O=C(COc1ccc(Cl)c(Cl)c1)NN1C(=O)C2C(C1=O)C1C=CC2C12CC2 (centres undefined)	none
CCOC(=O)N1CCN(C(=O)C2CCN(S(=O)(=O)N3CCCC3)CC2)CC1	none
CC(C)(C)OC(=O)N1CCN(c2ccc(CNC(=O)c3ccc(Cl)cc3)cc2)CC1	none
CC1Cc2ccccc2N1C(=S)NC(=O)C1(C)CC1(Cl)Cl (centres undefined)	none
CCC(C)NC(=O)c1cc(C)no1 (centres undefined)	INS promoter act 121
O=C(O)c1ccc(CS(=O)c2cccc(C(F)(F)F)c2)o1 (centres undefined)	none
CCOC(=O)C1CCCN(C(=O)C2CCN(S(=O)(=O)CC)CC2)C1 (centres undefined)	none
Clc1ccc(CN2C3=NCCCN3c3ccccc32)cc1	INS promoter act 136.4
CCc1nnc(NS(=O)(=O)c2ccc(NC(=O)/C=C/c3ccc(OC)cc3OC)cc2)s1	none
COc1ccc2nc(SCC(=O)c3ccco3)[nH]c2c1	none
CCC(=O)N(Cc1cc2cc(OC)ccc2[nH]c1=O)c1ccc(C)cc1C	INS promoter act 236.4
Cc1nn(C)cc1C(C(=O)NC1CCCCC1)N(C(=O)Cc1cccs1)c1ccc(C(C)C)cc1 (centres undefined)	INS promoter act 200
CCOc1ccc(C(=O)N/N=C/c2cc(Cl)ccc2[N+](=O)[O-])cc1	none
CN(C)c1ccc(/C=N/N=C/c2ccccc2O)cc1	none
Cc1cc(N2CC(C(=O)NCc3cccs3)CC2=O)ccc1C(C)C (centres undefined)	none
O=c1c([N+](=O)[O-])c(NC2CCCCC2)c2ccccc2n1-c1ccccc1	none
Cc1cc(/C=C(\C#N)C(=O)NCc2ccco2)c(C)n1-c1ccc(C(=O)O)cc1	none
COc1ccccc1NC(=O)c1ccccc1-c1nc(-c2ccccc2OC)no1	INS promoter act 400
COC(=O)c1ccccc1NC(=O)c1ccc(COc2ccccc2)o1	INS promoter act 585
CCCCNC(=O)C1CC(c2ccccc2[N+](=O)[O-])=NO1 (centres undefined)	INS promoter act 161
CCCNc1nc(N)nc(-c2cc(Cl)ccc2OC)n1	none
COC(=O)c1coc(-c2ccc(OC)cc2)c1C(=O)OC	none
Cc1c(O)cc2n(c1=O)-c1ccccc1C2(C)C	none
CCOc1cccc(OCCOc2ccccc2[N+](=O)[O-])c1	none
O=P(OC1CCCCC1)(OC1CCCCC1)C(O)c1ccccc1 (centres undefined)	INS promoter act 104
O=C1CCC(C(=O)N2CCC(CO)(Cc3ccc(Cl)cc3)CC2)=NN1	none
N/C(=N\c1nc2c(c(=O)[nH]1)CCCC2)Nc1ccc(Oc2ccccc2)cc1	none
CC(C)CNC(=O)CSc1nc2nn(-c3ccccc3)c(=O)c-2c2n1CCCCC2	INS promoter act 466.7
COc1ccc(-c2cnnc(N/N=C/C(C)=C/c3ccccc3)n2)cc1	none
COc1cc(OC)cc(C(=O)N[C@H](C(=O)Nc2ccc3c(c2)OCO3)C(C)C)c1	none
CCC(=O)N1CCc2cc(S(=O)(=O)NC(Cc3ccccc3)C(=O)NC3CCCCC3)ccc21 (centres undefined)	INS promoter act 317
O=C1N/C(=C/c2ccc(N3CCOCC3)cc2)C(=O)N1Cc1ccc(F)cc1	none
O=c1c2sc3ccccc3c2[nH]c(=S)n1CCN1CCOCC1	none
OCCN(Cc1ccccc1)CC1CCCCC1	none
O=C(NCc1ccc(OC(F)(F)F)cc1)C1CC(c2ccccc2[N+](=O)[O-])=NO1 (centres undefined)	none
CC(N=C(NC#N)Nc1ccncc1)C(C)(C)C (centres undefined)	none
O=C(O)c1ccc(COc2ccc(Cl)cc2)o1	none
Cc1cc(C)nc(SCC(=O)n2c3c(c4ccccc42)CCCC3)n1	none
CCN(CC)c1ccc2c(Cl)c(Br)c(=O)oc2c1	INS promoter act 133
CCN(CC)C1=CC2=CC(=C(C#N)C#N)CCC2CC1 (centres undefined)	INS promoter act 525
Nc1nnc(Cc2ccc(Cl)c(Cl)c2)s1	none
Cc1nn(-c2ccccc2)c(C)c1/C=N/NC(=O)c1cc(-c2ccccc2)n[nH]1	INS promoter act 125
CCCN1C(=O)CC(c2ccco2)Sc2ccccc21 (centres undefined)	none
Cc1sc(NC(=O)c2ccccc2F)c(CN2CCCCC2)c1C	INS promoter act 485
COc1ccc(N2C(=O)CC(Sc3nc4ccccc4s3)C2=O)cc1OC (centres undefined)	none
COc1ccccc1N1CCN(C(=O)c2ccc(S(=O)(=O)N3CCCCCC3)cc2)CC1	none
COc1ccc(CN2CC(C(=O)NCCC3=CCCCC3)CC2=O)cc1 (centres undefined)	none
